Consider 14 compounds from PubChem BioAssay.

Activity calls are given as the source filed them. Cut-off read from the data, not from the text of the source, unless noted: active = inhibition above about 30%; inactive = the rest.

Assay [1] in a line: Her2 expression decrease, cell viability multiplex – SKBR3 breast tumor cells, AlphaScreen, ATP viability, primary screen (AID 461;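 active = Her2 level under about 52% in both replicate screens, with viability over 70% of control, limit read from the data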;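 for Her2 level: lower value means less Her2 protein in the cells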;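 for viability: percent of carrier control wells set as 100% viability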). The note with it: SKBR3 Her2 protein level, 18-24 h, measured here: SKBR3 viability, ATP luminescence, at 10 µM.
The target of assay [2] is Receptor tyrosine-protein kinase erbB-2 (Homo sapiens) (UniProt P04626). Described as above. Conditions: 18-24 h, at 10 µM, stronger effect = lower value.
Chain of Receptor tyrosine-protein kinase erbB-2 (Homo sapiens) (P04626 whole entry, looked up): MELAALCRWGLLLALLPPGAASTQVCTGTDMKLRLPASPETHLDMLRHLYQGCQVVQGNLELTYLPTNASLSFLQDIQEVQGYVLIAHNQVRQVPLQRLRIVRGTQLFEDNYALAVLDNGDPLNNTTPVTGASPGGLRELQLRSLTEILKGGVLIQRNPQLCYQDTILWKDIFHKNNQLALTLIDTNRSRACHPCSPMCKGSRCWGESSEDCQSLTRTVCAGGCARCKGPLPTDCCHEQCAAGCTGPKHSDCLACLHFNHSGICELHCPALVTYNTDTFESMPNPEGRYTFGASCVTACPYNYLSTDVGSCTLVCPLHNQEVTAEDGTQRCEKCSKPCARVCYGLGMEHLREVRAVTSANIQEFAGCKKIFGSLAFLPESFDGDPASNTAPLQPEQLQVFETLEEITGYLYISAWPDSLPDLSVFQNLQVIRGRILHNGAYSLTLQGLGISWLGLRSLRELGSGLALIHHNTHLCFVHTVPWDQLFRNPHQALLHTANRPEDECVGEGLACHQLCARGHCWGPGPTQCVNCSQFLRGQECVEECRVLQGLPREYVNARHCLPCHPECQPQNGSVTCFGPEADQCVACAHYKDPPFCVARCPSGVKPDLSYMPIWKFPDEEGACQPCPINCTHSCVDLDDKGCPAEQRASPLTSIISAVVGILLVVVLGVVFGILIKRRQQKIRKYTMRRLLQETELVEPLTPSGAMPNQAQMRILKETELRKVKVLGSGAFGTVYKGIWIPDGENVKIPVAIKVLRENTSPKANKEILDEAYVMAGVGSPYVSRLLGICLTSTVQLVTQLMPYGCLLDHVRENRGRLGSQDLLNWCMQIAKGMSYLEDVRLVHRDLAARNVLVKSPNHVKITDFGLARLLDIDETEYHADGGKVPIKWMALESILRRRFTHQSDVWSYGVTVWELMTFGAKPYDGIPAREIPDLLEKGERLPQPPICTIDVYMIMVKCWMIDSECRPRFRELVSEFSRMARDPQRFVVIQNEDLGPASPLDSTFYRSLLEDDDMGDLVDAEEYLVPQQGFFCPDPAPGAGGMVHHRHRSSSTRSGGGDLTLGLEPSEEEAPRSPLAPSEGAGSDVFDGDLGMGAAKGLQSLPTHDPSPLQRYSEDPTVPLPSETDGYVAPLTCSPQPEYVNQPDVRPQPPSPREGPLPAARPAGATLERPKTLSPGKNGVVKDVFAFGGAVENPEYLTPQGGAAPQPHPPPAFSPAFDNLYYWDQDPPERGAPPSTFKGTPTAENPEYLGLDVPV
Assay [3] in a line: reduced viability of SK-BR-3 breast cancer cells – cell-based, 24 h, human, pilot screen (AID 572;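 active = viability at or below 10% of carrier control in both of two separate runs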;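 note: compound exposure lasted between 18 and 24 h rather than exactly 24 h; 100% = carrier-treated control wells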). Conditions: SK-BR-3 viability, CellTiter-Glo luminescence, at 10 µM, stronger effect = lower value.
A short description of assay [4]: HUVEC growth inhibition – cell-based, human, primary screen (AID 575;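 active = viability at or below 30% in both replicate assays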;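 note: 100% = median of untreated cell wells with 0.1% DMSO on each plate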). The note with it: HUVEC proliferation, CellTiter-Glo luminescence, 72 h; at 10 µM; stronger effect = lower value. The gist of the method:
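system = HUVEC primary cells | amount = 1250 cells/well | buffer or medium = supplemented EBM, 2% fetal bovine serum | dosing = single-point 10 µM, DMSO 0.1% final | times = 72 h compound incubation | detection = CTG luminescence | read-out = % viability relative to median vehicle-well signal on each plate | control set = vehicle and MePR control wells | format = collagen-coated 384-well format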

A short description of assay [5]: H69AR cell proliferation blockers – human, duplicate replicates, primary screen (AID 580;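 active = viability at or under a set limit in both replicates, limit being median viability minus 3 SD, cut at about 48% in these data, passing the limit was not always enough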;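 note: 100% = mean luminescence of untreated wells and 0% = no signal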). Conditions: H69AR lung tumor cells viability, ATP luminescence, 72 h; at 10 µM; stronger effect = lower value.
Assay [6] is described as follows: MRP1 drug-resistance reversers in H69AR cells – cell-based, doxorubicin co-treatment, pilot screen (AID 601;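 active = viability loss from added drug above about 55%, and viability with drug at most 40%, in both replicates, limit read from the data, passing the limit was not always enough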). Conditions: CellTiter-Glo, 72 h, at 10 µM; for differential viability (reversal): stronger effect = higher value.
The nature of assay [7]: yeast transport mutant growth inhibition pilot in 384-well plates, post-Golgi transport modulator project (AID 636; in the data active = inhibition above about 31%). The note with it: absorbance 615 nm, about 18 h, stronger effect = higher value.
Assay [8] can be described thus: growth suppression of yeast trafficking mutant, preliminary HTS, modulators of trafficking downstream of Golgi apparatus project, 1536-format plate, OD 615 nm (AID 637). The note with it: yeast transport mutant growth, absorbance 615 nm, 18 h; stronger effect = higher value.
The mark [9] stands for this setting: H69AR cells + 2 uM doxorubicin, measured here: viability with 2 uM doxorubicin, stronger effect = lower value.
The mark [10] stands for this setting: H69AR cells, compound alone cytotoxicity.

Take `c1ccc(Cc2nnc3n2CCCCC3)cc1`: the viability in assay [1] was 99%; in assay [3] it was 99% (inactive); in assay [4] it was 93.9% (inactive); in assay [5], 99.2% (inactive); in assay [6] (setting [9]), 97.7%; in assay [6] (setting [10]) it was 99.2%. In assay [2], the Her2 level was 90% (inactive). The differential viability (reversal) in assay [6] (H69AR cells + 2 uM doxorubicin) is 1.42% (inactive). Further, the inhibition in assay [7] is -7.2% (inactive); in assay [8], 0.82% (inactive).

As for `c1ccc(Nc2ccccc2Nc2ccccn2)nc1`, the viability was 138% in assay [1]; 138% (inactive) in assay [3]; 95.8% (inactive) in assay [4]; 91.7% (inactive) in assay [5]; 99.2% in assay [6] (setting [9]); 91.7% in assay [6] (setting [10]). In assay [2], the Her2 level is 108% (inactive). In assay [6] (H69AR cells + 2 uM doxorubicin), the differential viability (reversal) was -7.51% (inactive). Also, the figures for the inhibition in assay [7] and in assay [8] were -3.33% (inactive) and 5.08% (inactive), respectively.

Turning to `Cc1nn(C)c(C)c1CNC(=O)c1cc2n(n1)C(C(F)(F)F)CC(c1cccs1)N2` (stereo not given), the viability was 89.5% in assay [1]; 89.5% (inactive) in assay [3]; 107% (inactive) in assay [4]; 112% (inactive) in assay [5]; 93.9% in assay [6] (setting [9]); 112% in assay [6] (setting [10]). In assay [2], the Her2 level is 83% (inactive). Moreover, in assay [6] (H69AR cells + 2 uM doxorubicin), the differential viability (reversal) was 18.2% (inactive). Also, the inhibition is 0.41% (inactive) in assay [7] and 0.32% (inactive) in assay [8].

As to `CC(C(=O)NC1CCCCCC1)N(c1ccccc1)S(C)(=O)=O` (stereo not given), the viability in assay [1] is 112%; in assay [3], 112% (inactive); in assay [4], 114% (inactive); in assay [5], 109% (inactive); in assay [6] (setting [9]), 103%; in assay [6] (setting [10]), 109%. Besides, the Her2 level in assay [2] was 97.5% (inactive). Besides, the differential viability (reversal) in assay [6] (H69AR cells + 2 uM doxorubicin) is 6.19% (inactive). The inhibition is -2.24% (inactive) in assay [7] and 2.79% (inactive) in assay [8].

For the compound `C=CCSc1ncccc1C(=O)O`, the viability was 89.5% in assay [1]; 89.5% (inactive) in assay [3]; 98.4% (inactive) in assay [4]; 97.1% (inactive) in assay [5]; 88.3% in assay [6] (setting [9]); 97.1% in assay [6] (setting [10]). Also, the Her2 level in assay [2] was 104% (inactive). In assay [6] (H69AR cells + 2 uM doxorubicin), the differential viability (reversal) was 8.72% (inactive). Moreover, the results for the inhibition in assay [7] and in assay [8] were -1.32% (inactive) and -7.42% (inactive), respectively.

On to `COc1ccc(OCC(=O)N2CCN(C(=O)Cc3ccccc3)CC2)cc1`, for which the viability is 90% in assay [1]; 90% (inactive) in assay [3]; 101% (inactive) in assay [4]; 84.6% (inactive) in assay [5]; 96.7% in assay [6] (setting [9]); 84.6% in assay [6] (setting [10]). In addition, the Her2 level in assay [2] is 96% (inactive). The differential viability (reversal) in assay [6] (H69AR cells + 2 uM doxorubicin) is -12.1% (inactive). In addition, the inhibition in assay [7] was 0% (inactive); in assay [8], 23.2% (inactive).

On to `C=CCn1c2ccccc2c2nnc(SCC(=O)NC(C(=O)OC)C(C)C)nc21` (stereo not given), for which the viability is 112% in assay [1]; 112% (inactive) in assay [3]; 83.5% (inactive) in assay [4]; 76.8% (inactive) in assay [5]; 74.5% in assay [6] (setting [9]); 76.8% in assay [6] (setting [10]). The Her2 level in assay [2] was 96% (inactive). Further, in assay [6] (H69AR cells + 2 uM doxorubicin), the differential viability (reversal) is 2.25% (inactive). Also, the inhibition in assay [7] is -3.12% (inactive); in assay [8], -4.26% (inactive).

Take `Cc1noc(C)c1S(=O)(=O)NCCN1CCN(c2ccccc2)CC1`: the viability was 96% in assay [1]; 96% (inactive) in assay [3]; 96.4% (inactive) in assay [4]; 96.1% (inactive) in assay [5]; 92.7% in assay [6] (setting [9]); 96.1% in assay [6] (setting [10]). The Her2 level in assay [2] was 98.5% (inactive). Also, the differential viability (reversal) in assay [6] (H69AR cells + 2 uM doxorubicin) was 3.43% (inactive). In addition, the inhibition in assay [7] and in assay [8] was -0.79% (inactive) in each case.

As to `CCC(Sc1nc2sc(C(=O)OC)c(C)c2c(=O)n1N)C(=O)NCC1CCCO1` (stereo not given), the viability in assay [1] was 102%; in assay [3], 102% (inactive); in assay [4], 94.2% (inactive); in assay [5], 82.2% (inactive); in assay [6] (setting [9]) it was 87.7%; in assay [6] (setting [10]) it was 82.2%. Besides, in assay [2], the Her2 level is 88% (inactive). In addition, in assay [6] (H69AR cells + 2 uM doxorubicin), the differential viability (reversal) is -5.51% (inactive). In addition, the values for the inhibition in assay [7] and in assay [8] were -6.49% (inactive) and -1.27% (inactive), respectively.

As for `CCOC(=O)c1c(NC(=O)CSc2nc3c(c(=O)n(C)c(=O)n3C)n2C(C)C)sc(C)c1C`, the viability in assay [1] was 106%; in assay [3], 106% (inactive); in assay [4], 91.4% (inactive); in assay [5] it was 89.9% (inactive); in assay [6] (setting [9]), 92.1%; in assay [6] (setting [10]), 89.9%. Besides, the Her2 level in assay [2] is 94% (inactive). The differential viability (reversal) in assay [6] (H69AR cells + 2 uM doxorubicin) was -2.12% (inactive). In addition, the inhibition in assay [7] is -0.53% (inactive); in assay [8], -3.23% (inactive).

As for `CCCC(c1nnnn1Cc1ccc(OC)cc1)N1CCN(c2ccccc2OC)CC1` (stereo not given), the viability in assay [1] was 103%; in assay [3] it was 103% (inactive); in assay [4] it was 92.4% (inactive); in assay [5] it was 90% (inactive); in assay [6] (setting [9]), 95.7%; in assay [6] (setting [10]), 90%. Moreover, the Her2 level in assay [2] was 112% (inactive). In addition, the differential viability (reversal) in assay [6] (H69AR cells + 2 uM doxorubicin) is -5.73% (inactive). Moreover, the inhibition in assay [7] was -2.47% (inactive); in assay [8] it was -2.3% (inactive).

On to `COCCn1c(=O)[nH]c2cc(C(=O)NCc3cccnc3)ccc2c1=O`, for which the viability in assay [1] is 89.5%; in assay [3], 89.5% (inactive); in assay [4], 107% (inactive); in assay [5], 97.9% (inactive); in assay [6] (setting [9]), 93.6%; in assay [6] (setting [10]), 97.9%. In addition, the Her2 level in assay [2] is 88.5% (inactive). In addition, in assay [6] (H69AR cells + 2 uM doxorubicin), the differential viability (reversal) was 4.27% (inactive). Further, the values for the inhibition in assay [7] and in assay [8] were -7.57% (inactive) and 1.17% (inactive), respectively.

As to `COc1cc(C(=O)Nc2cc(Cl)ccc2C)c(-n2cnnn2)cc1OC`, the viability was 102% in assay [1]; 102% (inactive) in assay [3]; 92.6% (inactive) in assay [4]; 94.9% (inactive) in assay [5]; 90.8% in assay [6] (setting [9]); 94.9% in assay [6] (setting [10]). Also, in assay [2], the Her2 level was 98% (inactive). For the same compound, in assay [6] (H69AR cells + 2 uM doxorubicin), the differential viability (reversal) is 4.13% (inactive). Also, the figures for the inhibition in assay [7] and in assay [8] were -8% (inactive) and 2.95% (inactive), respectively.

For `CSc1cccc(NC(=O)C2CCCN2S(=O)(=O)c2ccc3c(c2)CCC(=O)N3)c1` (stereo not given), the viability in assay [1] is 93%; in assay [3] it was 93% (inactive); in assay [4], 94.7% (inactive); in assay [5], 89% (inactive); in assay [6] (setting [9]), 88.6%; in assay [6] (setting [10]), 89%. In addition, in assay [2], the Her2 level was 93.5% (inactive). Moreover, the differential viability (reversal) in assay [6] (H69AR cells + 2 uM doxorubicin) is 0.435% (inactive). The inhibition in assay [7] is -4.21% (inactive); in assay [8], -8.73% (inactive).
